The results in this text go back to ChEMBL document CHEMBL4765348, “Discovery of the first Mycobacterium tuberculosis MabA (FabG1) inhibitors through a fragment-based screening” (Eur J Med Chem, 2020).

A short description of data set [1]: Inhibition of Mycobacterium tuberculosis His6-tagged MabA expressed in Escherichia coli BL21 (DE3) assessed as reduction in HBCoA formation using AcAcCoA as substrate preincubated for 30 mins followed by substrate and 100 uM NADPH addition and measured after 15 mins by LC-MS/MS analysis.
For data set [2], the system named is Mycobacterium tuberculosis. Nature of the data set: Antimycobacterial activity against GFP-tagged Mycobacterium tuberculosis H37Rv assessed as inhibition of microbial growth incubated for 5 days by fluorescence assay. Format: functional. As to conditions: 120 h. The method, boiled down: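 M. tuberculosis H37Rv expressing GFP, grown in 7H9 with 0.2% glycerol and 0.05% Tween80, diluted to OD600 0.02. Ten 3-fold dilutions from 300 μM to 15 nM, 0.3% DMSO. Incubated 5 days at 37 °C, fluorescence read at Ex/Em 485/535 nm. Two independent replicates. Rifampicin, isoniazid and ethionamide served as positive controls.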

The subject of data set [3] is Mycobacterium tuberculosis. Nature of the data set: Inhibition of Mycobacterium tuberculosis His6-tagged MabA expressed in Escherichia coli BL21 (DE3) assessed as reduction in HBCoA formation at 1 mM using AcAcCoA as substrate preincubated for 10 to 30 mins followed by substrate and NADPH addition and measured after 15 mins by LC-MS/MS analysis relative to control. The note with it: time 10-45 min. The essentials: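 Single-point screen of His6-MabA purified by Ni2+-affinity. Compound at 1 mM was preincubated 10 or 30 min at 23 °C with 400 nM enzyme in 100 mM Hepes pH 7. Reaction ran 15 min with 50 µM AcAcCoA and 50 µM NADPH in 1% DMSO, then was stopped with 1% TFA containing 5 µM butyryl-CoA internal standard. HBCoA/BCoA was measured by LC-MS/MS MRM. % inhibition was taken relative to DMSO and 200 µM INH-NADP adduct controls.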

For data set [4], the system named is Mycobacterium tuberculosis. Put plainly: Inhibition of Mycobacterium tuberculosis His6-tagged MabA expressed in Escherichia coli BL21 (DE3) assessed as reduction in HBCoA formation up to 100 uM using AcAcCoA as substrate preincubated for 10 to 30 mins followed by substrate and NADPH addition and measured after 15 mins by LC-MS/MS analysis. The note with it: dose microM <=100, time 10-45 min.

Data set [5] relates to Mycobacterium tuberculosis. Nature of the data set: Antimycobacterial activity against Mycobacterium tuberculosis H37Ra assessed as inhibition of microbial growth incubated for 4 weeks in culture medium at pH 6.8. The class given is functional. The note with it: 672 h.
Data set [6] relates to Mycobacterium tuberculosis. Nature of the data set: Binding affinity to Mycobacterium tuberculosis His6-tagged MabA expressed in Escherichia coli BL21 (DE3) at 100 uM by 19FNMR analysis.
A short description of data set [7]: Solubility of compound in PBS buffer at pH 7.4 incubated for 24 hrs under shaking conditions by LC-MS/MS analysis. The class given is physicochemical. The essentials: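 10 mM DMSO stock diluted 1:50 into PBS pH 7.4 or MeOH, in triplicate. Shaken 24 h at room temperature, centrifuged and filtered through 0.45 μm, then diluted in MeOH for LC-MS/MS MRM. Solubility is the PBS/MeOH signal-area ratio.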

Data set [8] is described as follows: Lipophilicity, logD of compound in octanol and PBS buffer at pH 7.4 incubated for 2 hrs under shaking condition by LC-MS/MS analysis. The class given is physicochemical. The method, boiled down: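 10 mM DMSO stock diluted 1:50 into 1/1 octanol/PBS pH 7.4, shaken 2 h at room temperature. Each phase was diluted in MeOH and quantified by LC-MS/MS MRM (ES−). LogD is the log of the octanol/PBS concentration ratio. Run in triplicate.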

Data set [9] concerns Mycobacterium tuberculosis. Nature of the data set: Non-competitive inhibition of Mycobacterium tuberculosis MabA expressed in Escherichia coli BL21 (DE3) assessed as reduction in HBCoA formation using AcAcCoA as substrate preincubated for 30 mins followed by substrate and 50 to 500 uM NADPH addition and measured after 15 mins by LC-MS/MS analysis. As to conditions: time 45.0 min. The essentials: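 Dose-response MabA assay (400 nM enzyme, 50 μM AcAcCoA, 30 min preincubation at 22 °C, 15 min reaction, LC-MS/MS HBCoA/BCoA) run at NADPH 50 and 500 μM. Test compound was tested at 8 points, 3-fold from 1 mM to 0.46 μM. INH-NADP adduct was tested from 200 μM to 0.09 μM. IC50s were compared between NADPH levels.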

The structures appear in SMILES notation. Activity calls are given as the source filed them. The rule behind the calls is not given here.

In the case of `O=C(Nc1ccc(I)cc1C(=O)O)c1ccc(Cl)cc1Cl`, the IC50 in [1] was 126 µM. Turning to `O=C1Nc2ccc(Br)cc2C1=O`, the IC50 in data set [1] is 72 µM. In addition, the MIC90 in data set [2] is above 300 µM.

As to `C/C=C/C=C/C(=O)Nc1c[nH]c(=O)[nH]c1=O`, in data set [1], the IC50 was determined as 65 µM. Further, in data set [2], the MIC90 is above 300 µM. In the case of `O=C(Nc1ccc(I)cc1C(=O)O)c1cccc(Cl)c1`, the IC50 in data set [1] came out at 70 µM. On the same count and under the same terms, under `O=C(O)c1cc(I)ccc1NC(=O)C1CCc2ccccc2C1` (stereo unspecified) stands 109 µM.

Consider `CC(C)(C)OC(=O)Nc1ccc(Br)cc1C(=O)O`, for which the inhibition in data set [3] turned out to be 95%. The IC50 in data set [1] was found to be 470 µM. For the compound `CC(C)(C)OC(=O)Nc1ccc(Oc2ccccc2)cc1C(=O)O`, in data set [3], the inhibition came to 100%. The IC50 in [1] was determined as 243 µM.

`CC(C)(C)OC(=O)Nc1ccc(F)cc1C(=O)O`: the inhibition in data set [3] was found to be 38%. Also, the half-maximal inhibitory concentration (IC50) in data set [1] worked out at 470 µM. For the compound `Oc1cc(Cl)ccc1Oc1ccc(Cl)cc1Cl`, the inhibition result in data set [4] is “inactive”. Consider `O=C(O)c1ccccc1O` [SALICYLIC ACID], for which the MIC in [5] is 33 µg/mL. Turning to `CC(C)COC(=O)Nc1ccc(I)cc1C(=O)O`, in data set [3], the inhibition turned out to be 100%. Moreover, the IC50 in data set [1] was found to be 310 µM.

For `CC(C)(C)OC(=O)Nc1ccc(-c2ccccc2)cc1C(=O)O`, the inhibition in data set [3] was 100%. Moreover, the IC50 in data set [1] stood at 194 µM.

As for `CC(C)(C)OC(=O)Nc1ccc(Cl)cc1C(=O)O`, in data set [3], the inhibition was 77%. In data set [1], the IC50 was above 500 µM. Take `Cc1cccc(Nc2ccccc2C(=O)O)c1C` [MEFENAMIC ACID]: in data set [5], the MIC was determined as 33 µg/mL. For the compound `C=CCOC(=O)Nc1ccc(I)cc1C(=O)O`, in data set [3], the inhibition is 83%. In addition, the half-inhibitory concentration (IC50) in data set [1] is above 500 µM. Taken in the same sequence, the figures for `O=C(Nc1ccc(I)cc1C(=O)O)OCc1ccccc1` were 100% and 92 µM. Turning to `CC/C(C)=C1\OC(=O)[C@H](C)[C@H](O)[C@H](Cc2cccnc2)NC(=O)[C@@H](NC(=O)c2ncccc2O)[C@@H](C)OC1=O`, the inhibition entry in data set [4] was “inactive”. Turning to `O=C(O)c1cc2sccc2[nH]1`, the IC50 in [1] came out at 185 µM. Moreover, the MIC90 in data set [2] is above 300 µM. On to `O=C(Nc1ccc(I)cc1C(=O)O)c1ccc(OC(F)(F)F)cc1`, for which, in data set [6], the result was Active. In addition, the IC50 in data set [1] worked out at 84 µM.

For `CCc1cc(C(N)=S)ccn1` [ETHIONAMIDE], the MIC in data set [2] worked out at 2 µg/mL. As to `O=C(O)c1ccccc1` [BENZOIC ACID], the MIC in [5] came out at 33 µg/mL.

With `CN(C(=O)OC(C)(C)C)c1ccc(I)cc1C(=O)O`, the inhibition in data set [3] came to 50%. Moreover, in data set [1], the IC50 is 1000 µM. Turning to `O=C(Nc1ccc(I)cc1C(=O)O)c1ccncc1`, the IC50 in data set [1] is above 400 µM. Regarding `O=C(Nc1ccc(I)cc1C(=O)O)c1ccc(C(F)(F)F)cc1`, in data set [6], the outcome was Active. Also, the IC50 in data set [1] amounted to 69 µM. On to `O=C(O)c1cc(I)ccc1NC(=O)C1Cc2ccccc2C1`, for which, in [1], the IC50 came to 140 µM. For `COC(=O)c1cc(I)ccc1NC(=O)OC(C)(C)C`, the inhibition in data set [3] stood at 0%. Also, the IC50 in data set [1] was above 1000 µM.

For `O=C(O)c1cc(I)ccc1NC(=O)C1CC1`, the IC50 in data set [1] is above 500 µM. Consider `COc1ccc(NC(=O)OC(C)(C)C)c(C(=O)O)c1`, for which, in [3], the inhibition worked out at 31%. Moreover, the IC50 in data set [1] was above 1000 µM.

Consider `NNC(=O)c1ccncc1` [ISONIAZID], for which the MIC in [2] was found to be 0.125 µg/mL.

As to `O=C1NC(=S)NC(=O)C1C/C=C/c1ccccc1`, the IC50 in data set [1] stood at 40 µM. The MIC90 in [2] is above 300 µM. Consider `CC(C)(C)OC(=O)Nc1ccccc1C(=O)O`, for which, in data set [3], the inhibition stood at 31%. Further, the IC50 in [1] was above 1000 µM. For `Cc1ccc(C(=O)Nc2ccc(I)cc2C(=O)O)cc1`, in data set [1], the IC50 was 95 µM. Regarding `O=C(Nc1ccc(I)cc1C(=O)O)c1ccc(Cl)c(C(F)(F)F)c1`, the outcome in [6] was Active. The IC50 in data set [1] turned out to be 59 µM. Regarding `O=C(Nc1ccc(I)cc1C(=O)O)c1ccc(Cl)cc1`, the IC50 in data set [1] was 53 µM. Same read-out and setting: under `O=C(CCc1ccccc1)Nc1ccc(I)cc1C(=O)O` stands 295 µM; under `O=C(Cc1ccccc1)Nc1ccc(I)cc1C(=O)O`, above 500 µM. For `CC(=O)Oc1ccccc1C(=O)O` [ASPIRIN], the MIC in data set [5] is 33 µg/mL. For the compound `O=C(CCCc1ccccc1)Nc1ccc(I)cc1C(=O)O`, the IC50 in data set [1] came out at 186 µM. On the same count and under the same terms, under `O=C(Nc1ccc(I)cc1C(=O)O)c1ccccc1` stands 145 µM. `O=C(Nc1ccc(I)cc1C(=O)O)c1ccc(Cl)c(Cl)c1` had a thermodynamic solubility at 24 h in data set [7] above 200 µM. In addition, the IC50 in data set [1] came out at 38 µM. In [2], the MIC90 amounted to 300 µM. In data set [8], this compound displayed a logD at 2 h of 3.4.

Consider `CC1(C#CC(=O)O)CC1(Cl)Cl` (stereo unspecified), for which the IC50 in [1] turned out to be 25 µM. The MIC90 in data set [2] is above 300 µM. Take `O=C(Nc1ccc(I)cc1C(=O)O)c1ccc(Cl)nc1`: the IC50 in data set [1] came to 147 µM. As to `CO[C@H]1/C=C/O[C@@]2(C)Oc3c(C)c(O)c4c(O)c(c(/C=N/N5CCN(C)CC5)c(O)c4c3C2=O)NC(=O)/C(C)=C\C=C\[C@H](C)[C@H](O)[C@@H](C)[C@@H](O)[C@@H](C)[C@H](OC(C)=O)[C@@H]1C` [RIFAMPIN], the MIC in data set [2] was 0.004 µg/mL. For the compound `CC(C)(C)OC(=O)Nc1cc2ccccc2cc1C(=O)O`, the inhibition in [3] was found to be 100%. For the same compound, the IC50 in data set [1] is 310 µM. In the case of `CC(C)(C)OC(=O)Nc1ccc(I)cc1C(=O)O`, the inhibition in data set [3] turned out to be 100%. The inhibition result in data set [9] was “Active”. Also, the MIC90 in data set [2] came out at 300 µM.

For orientation: IC50 means the midpoint of a concentration-inhibition curve. Usually MIC90 stands for the lowest concentration that inhibits either 90% of growth or 90% of the strains tested, depending on the study. By inhibition is commonly meant how much of the control response was suppressed. As a reminder, the MIC is the lowest concentration found to suppress growth. The term solubility (thermodynamic) denotes the concentration in solution at equilibrium with solid. The term logD denotes lipophilicity at a set pH, counting ionised and neutral species. Low readings indicate a more hydrophilic compound, high ones a more lipophilic compound.
